In experiment [1] the test system is A549. Kind of experiment: Induction of morphological apoptosis in human A549 cells assessed as decrease in cell density incubated for 48 hrs by Hoechst 33342 and PI staining based fluorescence microscopic method. It counts as functional. Summed up:
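A549 cells (4×10^5 per 6 cm dish) were grown 24 h, then exposed to compound at the indicated concentrations or DMSO for 48 h. After PBS washes, cells were stained with Hoechst 33342 (10 µg/ml) plus PI for 5 min at room temperature in the dark and imaged by fluorescence microscopy for nuclear morphology.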

In experiment [2] the test system is A549. Kind of experiment: Induction of cell cycle arrest in human A549 cells assessed as accumulation at S phase at 0.2 uM incubated for 24 hrs by PI staining based flow cytometric analysis (reference value: 27.59%). It counts as functional. The gist of the method:
(§1)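 A549 cells (4×10^5 per 6 cm dish) were grown 24 h, then exposed to compound (0.2, 0.4, 0.8 μM) or DMSO for 24 h. Cells fixed in 75% ethanol at −20 °C for at least 12 h, treated with RNase A at 37 °C for 30 min, then stained with PI for 15 min in the dark. Analysed by flow cytometry, mean ± SD, n = 3.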
(A flow cytometer gives signals particle by particle.)

The test system of experiment [3] is A549. Kind of experiment: Induction of mitochondrial membrane potential loss in human A549 cells assessed as cells with hyperpolarized mitochondria by measuring decrease in J-aggregates red fluorescence intensity at 0.2 uM incubated for 24 hrs by JC1 staining based fluorescence microscopic method (reference value: 98.4%). It counts as functional. Details: scale not given: the % may be the effect or the level left.

Experiment [4] relates to A549. Kind of experiment: Induction of apoptosis in human A549 cells assessed as necrotic cells at 0.6 uM incubated for 48 hrs by Annexin V-FITC and PI staining based flow cytometric analysis (reference value: 1.0%). It counts as functional.
Experiment [5] has as its system A549. Kind of experiment: Antiproliferative activity against human A549 cells assessed as inhibition of cell growth at 0.5 uM incubated for 48 hrs by MTT assay relative to control. It counts as functional. To be noted: A549, 48 h, read-out: GI. Background: Tetrazolium assays rely on reduction of a dye to a coloured formazan, in cell work by metabolically active cells.

The next experiment has as its system HOS. Kind of experiment: Antiproliferative activity against human HOS cells assessed as inhibition of cell growth incubated for 48 hrs by MTT assay. It is filed as functional, cell-based. The gist of the method:
(§2)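 MTT read-out. Cells seeded at 5.0 × 10⁴ cells/ml and cultured 24 h, then exposed to the drug over a range of concentrations for 48 h, with matching DMSO as control. MTT (5 mg/ml) added for 4 h, supernatant removed, formazan dissolved in DMSO, OD read at 570 nm. Run in triplicate, mean ± SD (n = 3).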

For experiment [6], the system named is A549. The experiment is described as follows: Induction of apoptosis in human A549 cells assessed as necrotic cells at 0.3 uM incubated for 48 hrs by Annexin V-FITC and PI staining based flow cytometric analysis (reference value: 1.0%). It is filed as functional.
In experiment [7] the test system is A549. Kind of experiment: Induction of apoptosis in human A549 cells assessed as early apoptotic cells at 0.3 uM incubated for 48 hrs by Annexin V-FITC and PI staining based flow cytometric analysis (reference value: 0.5%). It counts as functional.
For experiment [8], the target named is T1, Hsp90 co-chaperone Cdc37 (Homo sapiens) (UniProt Q16543).
T1 sequence (whole entry): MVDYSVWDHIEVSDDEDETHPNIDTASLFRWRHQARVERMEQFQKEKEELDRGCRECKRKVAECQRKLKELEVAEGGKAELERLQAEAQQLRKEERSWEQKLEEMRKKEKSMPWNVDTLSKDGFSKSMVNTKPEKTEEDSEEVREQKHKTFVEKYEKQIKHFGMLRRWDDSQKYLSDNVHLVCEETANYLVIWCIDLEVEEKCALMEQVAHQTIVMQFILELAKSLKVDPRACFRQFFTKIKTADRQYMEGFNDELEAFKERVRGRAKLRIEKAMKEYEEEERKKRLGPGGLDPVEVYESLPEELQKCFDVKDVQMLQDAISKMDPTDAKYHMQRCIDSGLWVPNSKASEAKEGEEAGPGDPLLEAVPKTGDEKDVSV
Kind of experiment: Binding affinity to Cdc37 in human A549 cells assessed as inhibition of HSP90-Cdc37 interaction by measuring decrease in CDK4 protein level incubated for 12 hrs by Western blot analysis. It counts as cell-based. The gist of the method: (§3)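 A549 cells (5×10^5 per 6 cm dish) were allowed to settle 12 h, then treated with DMSO or compound at the indicated concentrations for 12 h. Lysates were adjusted to 3 mg/ml protein by BCA and resolved on 10% SDS-PAGE, then Western blotted. β-actin or Hsp90 served as the loading control. Three separate experiments, mean ± SD.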
Background: Immunoblotting shows a protein as a band on a membrane.

The subject of experiment [9] is A549. Kind of experiment: Induction of mitochondrial membrane potential loss in human A549 cells assessed as cells with hyperpolarized mitochondria by measuring decrease in J-aggregates red fluorescence intensity at 0.8 uM incubated for 24 hrs by JC1 staining based fluorescence microscopic method (reference value: 98.4%). It counts as functional. Details: scale not given: the % may be the effect or the level left.

The next experiment concerns MCF7. Kind of experiment: Antiproliferative activity against human MCF7 cells assessed as inhibition of cell growth incubated for 48 hrs by MTT assay. Conditions: MCF7, 48 h. It counts as functional, cell-based. Summed up:
as §2

The test system of experiment [10] is A549. Kind of experiment: Induction of apoptosis in human A549 cells assessed as early apoptotic cells at 1.2 uM incubated for 48 hrs by Annexin V-FITC and PI staining based flow cytometric analysis (reference value: 0.5%). It is filed as functional. The gist of the method:
(§4)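 A549 cells (4×10^5 per 6 cm dish) cultured 24 h, then treated 48 h with compound or DMSO. Cells gently harvested, washed twice in cold PBS, resuspended in binding buffer with Annexin V and PI, stained 15 min at room temperature in the dark, analysed by flow cytometry. Mean ± SD, n = 3.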

The subject of experiment [11] is A549. The experiment is described as follows: Induction of mitochondrial membrane potential loss in human A549 cells assessed as cells with hyperpolarized mitochondria by measuring decrease in J-aggregates red fluorescence intensity at 0.4 uM incubated for 24 hrs by JC1 staining based fluorescence microscopic method (reference value: 98.4%). It counts as functional. Details: scale not given: the % may be the effect or the level left.

Experiment [12] can be described thus: Binding affinity to GSH in PBS at 100 uM assessed as reduction in absorption at 440 nm incubated up to 30 mins by UV absorption analysis. Summed up:
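Compound (100 μM) mixed with GSH (100 μM), Cdc37 (1.5 μM) or Hsp90 (1.5 μM) in PBS containing 1% DMSO, incubated at 37 °C for 0, 5, 15 and 30 min. UV spectra scanned 200-500 nm, with absorbance at 440 nm compared against the 0 min value (A/A0). Mean ± SD, n = 3.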

Experiment [13] concerns the target T1, Hsp90 co-chaperone Cdc37 (Homo sapiens). Kind of experiment: Binding affinity to Cdc37 in human A549 cells assessed as inhibition of HSP90-Cdc37 interaction by measuring increase in cleaved caspase-3 protein level at 1.25 to 5 uM incubated for 12 hrs by Western blot analysis. It counts as cell-based. Summed up:
as §3

Experiment [14] has as its system A549. The experiment is described as follows: Induction of apoptosis in human A549 cells assessed as viable cells at 1.2 uM incubated for 48 hrs by Annexin V-FITC and PI staining based flow cytometric analysis (reference value: 95.5%). It counts as functional. Conditions: A549, 48 h, read-out: Activity. The gist of the method: as §4
The subject of experiment [15] is A549. Kind of experiment: Induction of apoptosis in human A549 cells assessed as late apoptotic cells at 0.3 uM incubated for 48 hrs by Annexin V-FITC and PI staining based flow cytometric analysis (reference value: 3.0%). It is filed as functional.
The subject of experiment [16] is A549. The experiment is described as follows: Induction of apoptosis in human A549 cells assessed as increase in late apoptotic cells incubated for 48 hrs by Annexin V-FITC and PI staining based flow cytometric analysis. It counts as functional, cell-based.
Experiment [17] has as its system A549. Kind of experiment: Induction of cell cycle arrest in human A549 cells assessed as increase in accumulation at G0/G1 phase incubated for 24 hrs by PI staining based flow cytometric analysis. It is filed as functional. Summed up: as §1

Molecules are shown by their SMILES. Activity calls are given as the source filed them. The rule behind the calls is not given here.

For orientation: IC50 means the point on the concentration scale where inhibition reaches its midpoint. As to `CC1=C(O)C(=O)C=C2C1=CC=C1[C@@]2(C)CC[C@@]2(C)[C@@H]3C[C@](C)(C(=O)OCCCOC(=O)/C=C(\C#N)c4ccc(F)cc4)CC[C@]3(C)CC[C@]12C`, the Activity result is “Dose-dependent effect” with A549 [1]; 26.39% with A549 [2]; 84.2% in the experiment with A549 [3]; 6% with A549 [4]; 3.3% in the experiment with A549 [6]; 2.2% with A549 [7]. The Activity is 72.8% with A549 [9]; 7.4% with A549 [10]; 80% in the experiment with A549 [11]; 9.3% in the experiment with A549 [15]; “Dose-dependent effect” in the experiment with A549 [16]; “Dose-dependent effect” in the experiment with A549 [17]. In the experiment with A549 [5], the inhibition of growth at 0.5 µM amounted to 65.1%. For the same compound, the IC50 was 900 nM with HOS and 640 nM with MCF7. In [8], the inhibition result is “Dose-dependent effect”. Also, the result in experiment [12] was Active. In experiment [13], the inhibition entry is “Active”. Moreover, the viability at 1.2 µM in the experiment with A549 [14] came to 59.2%.

The values are drawn from ChEMBL document CHEMBL4376838, “Discovery of Novel Celastrol Derivatives as Hsp90-Cdc37 Interaction Disruptors with Antitumor Activity” (J Med Chem, 2019).
